Measurements from PMC6366617 (Science (New York, N.Y.), 2019).

B1: sushi 1 domain of GABABR1a (Fc-tag enzymatically removed) (domain or fragment)
chain: TSEGCQIIHPPWEGGIRYRGLTRDQVKAINFLPVDYEIEYVCRGEREVVGPKVRKCLANGSWTDMDTPSRCVR

Tests used:
[1] = system: Schaffer collateral synapses, acute hippocampal slices; design: species or system mouse; settings: for paired-pulse ratio (PPR): 1 μM protein, first 2 stimuli at 20, 50 and 100 Hz
Procedure, shortened: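 Acute mouse hippocampal slices were pre-incubated 90 min with or without 1 μM test protein (Fc tag removed), with or without 10 μM CGP54626. fEPSPs were recorded in CA1 stratum radiatum on Schaffer collateral stimulation. Input/output: 0.1 Hz, 30–150 μA. Bursts at 20, 50 and 100 Hz were normalized to the first response peak. PPR used the first two pulses. n is slices. Means ± SEM.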

[2] = system: cultured hippocampal mouse neurons (presynaptic strength); experiment: FM1-43 presynaptic vesicle recycling in cultured hippocampal neurons; format: cell-based
Procedure, shortened: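 Cultured mouse hippocampal neurons were loaded and unloaded with FM1–43 by a combined stimulation paradigm, before and after test protein (Fc tag enzymatically removed; dose series, 1 μM top). Presynaptic strength S = ΔF at individual boutons × density of FM+ boutons per image area. Antagonist arms were run with or without GABABR antagonist, normalized to control. N is independent experiments. Means ± SEM, one-way ANOVA with Tukey post hoc.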

[3] = system: cultured mouse hippocampal neurons (mEPSCs); experiment: mEPSC recording in cultured hippocampal neurons; format: cell-based; settings: for reduction of mEPSC frequency: P < 0.001, 12-17 DIV; for effect on mEPSC frequency: acute application, Fc-tag enzymatically removed (ExD-AcD, sAPPαΔExD; n=17-20, N=3)
[4] = system: cultured mouse hippocampal neurons (mIPSCs); experiment: mIPSC recording in cultured hippocampal neurons; format: cell-based; settings: for reduction of mIPSC frequency: acute, P < 0.001
Procedure, shortened: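 Mouse hippocampal neurons in culture (12–17 DIV) were recorded for miniature currents, and mIPSCs were separated from mEPSCs by their decay kinetics. Frequency was compared between baseline and acute application of 250 nM test protein, or of 30 μM baclofen as GABABR agonist reference. n is cells.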

[5] = system: neurons lacking APP; App/Aplp1 dKO cultures (mEPSCs); experiment: mEPSC recording in neurons lacking APP / App/Aplp1 dKO cultures; format: cell-based, mouse
[6] = system: neurons lacking APP; App/Aplp1 dKO cultures (mIPSCs); experiment: mIPSC recording in neurons lacking APP / App/Aplp1 dKO cultures; format: cell-based, mouse
[7] = molecular target: sushi 1 domain of GABABR1a (Homo sapiens, UniProt Q9UBS5); experiment: Isothermal titration calorimetry; format: binding; settings: ITC
Procedure, shortened: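 Isothermal titration calorimetry was run between purified test protein and purified GABABR1a sushi 1 domain. Fc tags were enzymatically removed from both. The dissociation constant (KD) was derived from the titration.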

GABABR2 = experiment: Cell-surface binding assay, GABABR2-expressing HEK293T cells; settings: immunostaining, confocal, pDisplay vector, n=24
GABABR1b = experiment: Cell-surface binding assay, GABABR1b-expressing HEK293T cells; settings: immunostaining, confocal, pDisplay vector, n=24
Procedure, shortened: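 Fc-tagged test protein, affinity-purified from transfected HEK293T supernatants, was applied to HEK293T cells displaying the receptor ectodomain at the surface (pDisplay). Fc alone served as control. Bound protein was detected by immunostaining, imaged by confocal microscopy and quantified per cell. n is total cells from 3–4 independent experiments. Means ± SEM, two-way ANOVA with Bonferroni post hoc.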

GABABR1a sushi 1 = experiment: Biolayer interferometry, sAPPα binding to immobilized sushi peptides; settings: sAPPα Fc-tag enzymatically removed; immobilized Fc-tagged sushi peptides
[8] = system: synaptic transmission and plasticity; settings: ref [16]–[19]; cited from earlier work
App KO mice = settings: cited from earlier work
[9] = molecular target: sAPPα (Fc-tag enzymatically removed) (UniProt P05067-4 18-612); experiment: ITC
[10] = system: sAPPα-Fc binding to GABABR1a-expressing HEK293T cells; experiment: Competition of sAPPα-Fc binding to GABABR1a-expressing HEK293T cells; settings: increasing concentrations of untagged sushi 1 peptide, excess; n=24-31
[11] = molecular target: B1; experiment: ITC
[12] = 30 μM baclofen, App/Aplp1 dKO vs WT cultures
[13] = 1 μM sAPPα, 90 min pre-incubation, 0.1 Hz, 30-150 μA

C[C@H](NC[C@H](O)CP(=O)(O)CC1CCCCC1)c1ccc(Cl)c(Cl)c1 [CGP54626, reference compound]
effect of CGP54626 on sAPPα-mediated decrease in i/o slope ([1]; CGP54626 10 μM, preincubation of slices): abolished the sAPPα-mediated decrease in the slope of the i/o curve | effect of CGP54626 on sAPPα-induced decrease of presynaptic strength ([2]; CGP54626 10μM, N=8): occluded

C[C@H](NC[C@H](O)CP(=O)(O)Cc1ccccc1)c1ccc(Cl)c(Cl)c1 [CGP55845, reference compound]
effect of CGP55845 pretreatment on APP 17mer reduction of mEPSC frequency ([3]; CGP55845 5μM, 17mer 250 nM, n=16, N=3 (without CGP n=14, N=3)): blocks this effect | effect of CGP55845 pretreatment on sAPPα effect on mIPSC frequency ([4]; CGP55845 5 μM, pretreatment): blocked by pretreatment

NCC(CC(=O)O)c1ccc(Cl)cc1 (stereo not drawn) [baclofen, reference compound]
reduction of mEPSC frequency ([3]; 30 μM baclofen, acute, n=14 cells): 63 ± 5% | effect on mEPSC frequency in App/Aplp1 dKO cultures [5, 12]: similarly reduced mEPSC and mIPSC frequency | reduction of mIPSC frequency ([4]; 30 μM baclofen, n=14 cells): 62 ± 5% | effect on mIPSC frequency in App/Aplp1 dKO cultures [6, 12]: similarly reduced mEPSC and mIPSC frequency

residues 211–220: peptide of APP695 residues 211–220 (GGADTDYADG)
binding affinity to sushi 1 (in words) ([7]; for ExD-AcD Fc-tag enzymatically removed): failed to bind sushi 1

sAPPα-Fc: recombinant sAPPα with C-terminal Fc-tag from transfected HEK293T supernatants
binding to GABABR2-expressing cells (GABABR2): not to GABABR1b-, or GABABR2-, expressing cells | binding to GABABR1b-expressing cells (GABABR1b): not to GABABR1b-

sAPPα: soluble APP ectodomain released by α-secretase; purified recombinant protein
paired-pulse ratio (PPR) [1]: increased PPR for each frequency | decrease of slope of the input/output (i/o) curve [1, 13]: 23% | fEPSP amplitude [1, 13]: reduced fEPSP amplitude | binding of sAPPα to sushi 1 (biolayer interferometry) (GABABR1a sushi 1): sushi 1 peptide was sufficient for binding sAPPα | Kd ([7]; read-out: dissociation constant (KD) for sAPPα-sushi 1, purified proteins, Fc-tag enzymatically removed from both): 431 nM | effect on mEPSC frequency at 25 nM ([3]; 25nM sAPPα): already apparent at 25nM | effect on mEPSC amplitude ([3]; 250 nM sAPPα (Fc-tag removed), acute): without affecting mEPSC amplitude | reduction of mEPSC frequency ([3]; 250 nM sAPPα (Fc-tag removed), acute, n=13 cells): 39 ± 5% | effect on LTP [8]: an enhancement of LTP | effect on synaptic activity [8]: a reduction in synaptic activity | effect on mEPSC frequency in neurons lacking APP ([5]; sAPPα, neurons lacking APP): still reduced mEPSC and mIPSC frequency | reduction of mIPSC frequency ([4]; 250 nM sAPPα, n=13 cells): 44 ± 5% | reduction in mIPSC amplitude ([4]; sAPPα, acute (250 nM)): 14% | reduction of total presynaptic strength (S = ΔF × D) ([2]; 1 μM sAPPα, FM1-43 loading/unloading, n=8 experiments, P < 0.001): 57 ± 7% | total presynaptic strength (S = ΔF × D), dose dependence ([2]; FM1-43 loading/unloading, sAPPα Fc-tag enzymatically removed, N=5-8): decreased the total presynaptic strength | rescue of spine density defects (App KO mice; ref [20]): sufficient to rescue synaptic defects in App KO mice, including defects in spine density | rescue of LTP defects (App KO mice; ref [21], [22]): sufficient to rescue synaptic defects in App KO mice | rescue of spatial learning defects (App KO mice; ref [21]): sufficient to rescue synaptic defects in App KO mice | effect on mIPSC frequency in neurons lacking APP ([6]; sAPPα, neurons lacking APP): still reduced mEPSC and mIPSC frequency

sAPPαΔExD: sAPPα with deletion of the ExD
paired-pulse ratio (PPR) [1]: abolished the sAPPα-mediated effect | effect on the i/o curve with ExD deletion ([1]; sAPPαΔExD 1 μM): abolished the sAPPα-mediated effect on the i/o curve | effect on mEPSC frequency [3]: had no effect | effect on mIPSC frequency ([4]; acute application): not sAPPαΔExD, reduced mIPSC frequency | decrease of total presynaptic strength with ExD deletion ([2]; sAPPαΔExD 1 μM, FM1-43): not observed

sAPPβ: soluble APP ectodomain released by β-secretase
effect on mEPSC frequency [3]: similarly reduced mEPSC frequency

B1
Kd [9]: 431 nM

B2: sushi 1 peptide: sushi 1 domain of GABABR1a, recombinant (protein)
chain: TSEGCQIIHPPWEGGIRYRGLTRDQVKAINFLPVDYEIEYVCRGEREVVGPKVRKCLANGSWTDMDTPSRCVR
modifications: left off: Fc, end not stated, kept
blocking of sAPPα-Fc binding to GABABR1a-expressing cells [10]: blocked binding of sAPPα-Fc to GABABR1a-expressing cells

B3: APP 9mer peptide (APP695 residues 204-212) (peptide, UniProt P05067-4 204-212, looked up)
peptide: DDSDVWWGG
Kd [11]: 2300 nM

B4: APP 17mer peptide (APP695 204-220AA) (peptide, UniProt P05067-4 204-220, looked up)
peptide: DDSDVWWGGADTDYADG
Kd [11]: 810 nM

B5: sAPLP1: soluble APP-like protein 1, lacks a conserved ExD (protein)
chain: SLAGGSPGAAEAPGSAQVAGLCGRLTLHRDLRTGRWEPDPQRSRRCLRDPQRVLEYCRQMYPELQIARVEQATQAIPMERWCGGSRSGSCAHPHHQVVPFRCLPGEFVSEALLVPEGCRFLHQERMDQCESSTRRHQEAQEACSSQGLILHGSGMLLPCGSDRFRGVEYVCCPPPGTPDPSGTAVGDPSTRSWPPGSRVEGAEDEEEEESFPQPVDDYFVEPPQAEEEEETVPPPSSHTLAVVGKVTPTPRPTDGVDIYFGMPGEISEHEGFLRAKMDLEERRMRQINEVMREWAMADNQSKNLPKADRQALNEHFQSILQTLEEQVSGERQRLVETHATRVIALINDQRRAALEGFLAALQADPPQAERVLLALRRYLRAEQKEQRHTLRHYQHVAAVDPEKAQQMRFQVHTHLQVIEERVNQSLGLLDQNPHLAQELRPQIQELLHSEHLGPSELEAPAPGGSSEDKGGLQPPDSKDDTPMTLPKGSTEQDAASPEKEKMNPLEQYERKVNASVPRGFPFHSSEIQRDELAPAGTGVSRE
modifications: left off: Fc, end not stated, kept
effect on mEPSC frequency [3]: did not reduce mEPSC frequency | reduction in mIPSC frequency by sAPLP1 ([4]; sAPLP1, acute, n=17 cells, P < 0.05): 17 ± 9%
